# High-throughput results: PubChem BioAssay, several laboratories
# STAT3 activator = increases IL-6 driven STAT3 reporter signal; activation (% of control), % at 5.6 µM; 0.91% of 190,000 active; U3A cells, IL-6 STAT3-luciferase reporter, luminescence; 100% = signal with IL-6 EC80 alone;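 active means activation above the screen-wide mean of compound activation plus 3 SD, cut at about 130% in these data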
#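 Assay system – human STAT1-deficient U3A cells with stable STAT3-luciferase reporter · Also added – IL-6 (33 ng/mL) · Schedule – compound 1 h, then IL-6 6 h at 37 °C · Technique – reporter luminescence signal · Evaluation – % activation versus median of IL-6-stimulated wells · Benchmarks – IL-6-only wells as 100% reference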
# STAT1 blocker = STAT1 signaling inhibition; inhibition, % at 5.5 µM; 0.35% of 200,000 active; AID 920; NIH 3T3 STAT1-luciferase reporter, IFN-gamma, luminescence;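 active means inhibition above a set limit, the mean inhibition across all tested compounds plus 3 SD, cut at about 34% in these data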
# Platelet DG rel = platelet dense granule release activity; human platelet-rich plasma, SFLLRN dense granule ATP release, luminescence; inhibition, %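 (compounds screened at 7.5 µM in platelet-rich plasma)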; 0.22% of 300,000 active; AID 1663;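 active means mean replicate score, as percent of positive control, at or above 50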
# PERK inh = human PERK inhibition, primary cell-based screen; AID 1416; Q9NZJ5; 0.17% of 220,000 active; inhibition, % at 5.6 µM; CHO PERK-DD fusion, SEAP luminescence translation reporter;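 active means inhibition above the mean inhibition of all tested compounds plus 3 SD, set separately per screening campaign, cut at about 2.9% in these data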;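 further: PERK kinase domain activated by AP20187 dimerizer at 100 nM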
# STAT3 inh-1 = STAT3 signaling inhibition; U3A cells, IL-6 STAT3-luciferase reporter, luminescence; host cell line lacks STAT1; inhibition, % at 5.5 µM; 0.89% of 190,000 active; AID 862;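 active means inhibition above the mean inhibition across all screened compounds plus 3 SD, cut at about 44% in these data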
# STAT3 inh-2 = STAT3 inhibition, confirmation assay. shares compounds with STAT3 inh-1. inhibition, % at 5.7 µM. AID 1265. U3A cells, IL-6 STAT3 luciferase reporter, luminescence; cell line lacks STAT1. 45% of 1,200 active;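 active means inhibition above the hit cutoff computed for the primary STAT3 screen, cut at about 44% in these data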
# NFkB inh 2 = counter-screen for STAT3 inhibitors: NF-kappaB inhibition | shares compounds with STAT3 inh-1 | HEK293T NF-kB luciferase reporter, TNF-alpha induced | inhibition, % at 5.7 µM | 36% of 1,200 active | AID 1308;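 active means inhibition above the mean of solvent-only control wells plus 3 SD, cutoff set per campaign, cut at about 13% in these data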
# STAT1 inh 2 = STAT1 inhibition in STAT3 inhibitor counter-screen. AID 1317. 27% of 1,200 active. NIH 3T3 STAT1-luciferase reporter, IFN-gamma induced, luminescence. shares compounds with STAT3 inh-1. inhibition, % at 5.7 µM;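 active means inhibition above the mean plus 3 SD of solvent-only control wells, limit set per screening run, cut at about 16% in these data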
# A number is an active result; - = inactive; . = no result shown. Shown are actives, neighbours in structure and some others; about 1.4% of the full set was active somewhere.
SMILES,STAT3 activator,STAT1 blocker,Platelet DG rel,PERK inh,STAT3 inh-1,STAT3 inh-2,NFkB inh 2,STAT1 inh 2
COc1cc(/C=N/NC(=O)c2cccc([N+](=O)[O-])c2)ccc1OCc1ccccc1,-,-,-,-,-,.,.,.
CCOC(=O)N1CCN(C(=O)C(C)N(c2ccc(Oc3ccccc3)cc2)S(C)(=O)=O)CC1 (stereo not drawn),-,-,-,-,-,.,.,.
O=C(/C=C/Nc1ccc(F)cc1F)c1cccs1,-,-,-,-,66,54,55,33
COC(=O)c1nn(-c2ccc3c(c2)CCN3C(C)=O)cc1O,-,-,52,-,100,84,-,-
COc1ccc(N(C(C)C(=O)N2CCC(Cc3ccccc3)CC2)S(C)(=O)=O)cc1 (stereo not drawn),-,-,-,-,50,46,-,21
CCOC(=O)c1cccc(NC(=O)CSc2nc3cccnc3n2C)c1,-,-,.,-,59,-,-,-
COc1ccc(-n2cc(-c3ccc(C)cc3)[n+]3c2SCC3)cc1,-,-,-,-,68.6,75.2,-,23.0
COc1ccc(OC)c(NC(=O)CC2Oc3ccccc3NC2=O)c1 (stereo not drawn),.,.,-,.,.,.,.,.
Cc1cccc(NC(=O)c2onc3c2CCCC3)n1,-,-,-,-,71,55,18,-
O=C(Nc1cccc(Br)c1)c1ccc(Cl)c(S(=O)(=O)N2CCOCC2)c1,-,-,-,-,72.9,65.9,15.4,-
CC(C)CN1C(=O)c2ccc(C(=O)Nc3ccncc3)cc2C1=O,-,-,-,-,49,57,-,-
CCOC(=O)C1(CCc2ccccc2)CCN(C(=O)CN2C(=O)CSC2=O)CC1,-,-,-,-,-,.,.,.
C/C(=N\OCc1nc2ccccc2c(=O)n1/N=C/c1cc(C)cc([N+](=O)[O-])c1O)c1ccccc1,.,.,-,-,.,.,.,.
CCN(CC)c1ccc(NC(=O)c2c(C)noc2C)cc1,.,.,-,.,.,.,.,.
CN1/C(=C\C(=O)C[n+]2ccc(C(=O)c3ccccc3)cc2)C(C)(C)c2ccccc21,-,-,-,-,56,61,-,-
CCOC(=O)CN(c1cc([N+](=O)[O-])ccc1OC)S(C)(=O)=O,-,-,-,-,-,.,.,.
N#C/C(=C\c1c[nH]c2ccccc12)C(N)=O,.,.,-,-,.,.,.,.
CC1(C)CC(=O)C(C=Nc2cccnc2/N=C/C2=C(O)CC(C)(C)CC2=O)=C(O)C1,-,-,-,-,-,.,.,.
N#CC1=C(N)Oc2cc(N)ccc2C1c1cccc(F)c1 (stereo not drawn),.,.,-,.,.,.,.,.
CC(=O)Nc1ccc(C(=O)OCC(=O)Nc2ccccc2F)cc1,-,-,-,-,-,.,.,.
O=C(CCc1ccc(S(=O)(=O)N2CCOCC2)cc1)Nc1nc(COc2ccccc2)cs1,-,-,-,-,46,-,-,-
COc1ccc(OC)c(-n2c(SCC(=O)Nc3cccc(S(N)(=O)=O)c3)nc3ccccc3c2=O)c1,.,.,-,-,.,.,.,.
CCc1cc2c(=O)n(Cc3ccccc3)c(SC3CCOC3=O)nc2s1 (stereo not drawn),-,-,-,-,-,.,.,.
O=C(C1CC1)N1CCC(c2nc(-c3ccc(S(=O)(=O)NCC4CCCO4)cc3)no2)CC1 (stereo not drawn),-,-,-,-,50.6,55.5,14.6,-
O=C(O)c1ccc2c3c(cccc13)C(=O)N(c1ccccc1)C2=O,-,-,-,-,-,.,.,.
Cc1ccc2nc(-c3ccc(NC(=O)COC(=O)c4ccc(=O)[nH]c4)cc3)sc2c1,-,-,-,-,56,-,-,-
O=C(Nc1nc(-c2ccc3c(c2)OCCO3)cs1)c1ccc(S(=O)(=O)N2CCCCC2)cc1,-,-,-,-,45,62,18,-
CCN(CC)c1ccc2cc(NC(=O)CCC(=O)O)c(=O)oc2c1,-,-,-,-,70,65,29,28
CCOc1ccc(-c2ccc(SCC(=O)Nc3nnc(CC)s3)nn2)cc1,-,-,.,-,-,.,.,.
Cc1cccc(NC(=O)CN(C)S(=O)(=O)c2ccc(Br)cc2)n1,-,-,-,-,-,.,.,.
